Screening data as filed in PubChem BioAssay.
LMPTP inh = LMPTP (human) inhibition; hit rate 0.22% among 360,000; AID 651560; inhibition, % at 20 µM; recombinant LMPTP-A, OMFP fluorogenic substrate, fluorescence intensity; P24666;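 active = compounds that cut the enzyme signal by at least half of the control window in the single-dose screen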;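 also: plate controls were DMSO wells with enzyme plus substrate for no effect and substrate without enzyme for full effect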
Target sequence (P24666 whole entry, looked up): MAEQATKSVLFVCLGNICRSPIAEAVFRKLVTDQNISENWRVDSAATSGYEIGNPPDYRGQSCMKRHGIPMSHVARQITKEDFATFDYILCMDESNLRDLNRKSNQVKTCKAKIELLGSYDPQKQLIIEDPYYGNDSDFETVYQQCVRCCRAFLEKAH
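test system = LMPTP-A | amount = 0.625 nM LMPTP-A final | reagent = fluorogenic phosphatase substrate OMFP at 400 µM final | incubation = 50 min at room temperature | benchmarks = no-enzyme low control, uninhibited high control | medium = Bis-Tris pH 6.0, DTT, detergent | signal = fluorescence intensity of OMFP turnover product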
SUMO1 PPI mod = alters human SUMO1 binding to SIM partners; P63165; inhibition, % at 20 µM; hit rate 0.33% among 360,000; SUMO1 binding to a labelled peptide, TR-FRET, 1 h; in the data active = inhibition above about 37%
Target sequence (P63165 whole entry, looked up): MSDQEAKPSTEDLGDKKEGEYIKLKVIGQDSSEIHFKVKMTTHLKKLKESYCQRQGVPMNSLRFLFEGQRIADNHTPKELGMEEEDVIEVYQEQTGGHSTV
STEP block = blocks human striatal-enriched tyrosine phosphatase; P54829; recombinant STEP, OMFP fluorogenic substrate, fluorescence; inhibition, % at 20 µM; hit rate 0.25% among 360,000;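 active = inhibition at 20 µM, scaled per plate between control wells, above about 37%, limit read from the data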;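 also: 0% = DMSO with enzyme and substrate and 100% = substrate only without enzyme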
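System: isolated STEP enzyme; schedule: 20 min enzyme reaction at room temperature, protected from light; medium: Bis-Tris buffer pH 6.0, 2.5 mM DTT, 0.005% Tween 20; signal: fluorescence, 480/540 nm; dosing: single compound dose of 20 µM, 1% DMSO final; also added: OMFP substrate, 25 µM final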
DNMT1 block = blocks human DNA methyltransferase DNMT1. P26358. DNMT1 molecular beacon, Hinp1I cleavage, fluorescence. inhibition (reported as % activation of signal), % at 10 µM. hit rate 0.83% among 360,000; in the data active = inhibition above about 50%
CSN deneddyl inh = CSN deneddylation inhibition | Q92905 | Purified CSN, SCF-Nedd8-OG deneddylation, fluorescence polarization | inhibition, % at 12.5 µM | hit rate 0.38% among 360,000 | AID 651999;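 active = pattern-corrected inhibition above about 35%, with an unprinted fluorescence ratio check between 0.5 and 1.5, limit read from the data, passing the limit was not always enough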;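 also: 0% = enzyme with substrate and 100% = substrate without enzyme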
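Test system: Human Csn5 produced in HEK293T cells | Compound: 12.5 µM single point | Times: 90 min, room temperature | Signal: Fluorescence polarization readout | Read-out basis: % inhibition of substrate cleavage by Csn5 | Controls: no-enzyme wells high, enzyme-with-substrate wells low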
Scp1 inh = inhibitors of human Scp-1 phosphatase; Recombinant Scp1, phosphopeptide, malachite green phosphate absorbance; inhibition, % at 20 µM; hit rate 0.88% among 340,000;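 active = inhibition above about 50% at 20 µM, limit read from the data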;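 also: plate controls were DMSO wells with enzyme for no effect and wells lacking enzyme for full effect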
Target sequence (Q9GZU7 76-261 limits assumed): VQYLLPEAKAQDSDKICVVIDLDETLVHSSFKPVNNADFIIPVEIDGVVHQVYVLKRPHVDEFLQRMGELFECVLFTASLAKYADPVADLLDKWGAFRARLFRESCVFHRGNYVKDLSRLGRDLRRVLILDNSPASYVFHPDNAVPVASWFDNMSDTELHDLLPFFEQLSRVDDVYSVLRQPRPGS
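System: truncated SCP-1 phosphatase (76-261aa); medium: Tris acetate buffer pH 5.5 with MgCl2 and Tween-20; incubation: 45 min room-temperature reaction, 5 min colour, 30 min stabiliser; compound: single 20 µM dose, 1% DMSO; reagent: Phosphorylated 17-residue peptide substrate; read-out: % inhibition at 20 µM; technique: colorimetric free-phosphate detection, absorbance 630 nm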
* marks the source's active call; other numbers are inactive results; · = no result shown. Hits are enriched below; roughly 1.9% of the tested compounds scored in any of these assays.

SMILES	LMPTP inh	SUMO1 PPI mod	STEP block	DNMT1 block	CSN deneddyl inh	Scp1 inh
CN(C)C(=O)c1ccc(NC(=O)c2sccc2-c2ccccc2)cc1	-9.4	-43.6	-0.7	-3.7	-1.1	-10.5
O=C(NC1(O)C(=O)c2ccccc2C1=O)c1c(Cl)cccc1Cl	3.2	10.3	0.0	52.7*	8.6	7.4
COC(=O)C1=C(CS(=O)(=O)c2ccccc2)NC(=O)NC1c1ccc(OC)c(OC)c1 (stereo not drawn)	-2.2	0.9	-0.9	5.6	0.8	-4.3
CC(C)CN(C(=O)COC(=O)c1c(Cl)ccc(Cl)c1Cl)C1CCS(=O)(=O)C1 (stereo not drawn)	-1.2	3.2	1.9	-2.2	-10.4	-10.6
CC(=O)Nc1ccc(CNc2nc(NCc3cccs3)nc3ccsc23)cc1	60.6*	0.0	1.4	-8.1	-2.5	·
Cc1ccc(NC(=O)CSc2nc3ccccc3c3nc(CCc4c(C)n[nH]c4C)nn23)cc1F	-2.0	42.5*	-13.1	-19.8	4.6	-1.2
O=c1[nH]c(Nc2ccccc2)cc2ccccc12	12.2	28.6	7.5	44.3	23.9	-9.6
CCN1/C(=C/c2ccc3ccccc3[n+]2CC)C=Cc2ccccc21	46.4	19.5	23.7	40.0	23.1	104.2*
NC(=O)c1nsc(C(=O)N(CC(=O)NCc2ccco2)c2ccccc2F)c1N	-1.2	50.5*	0.1	2.4	-2.0	-2.7
N=C1S/C(=C\c2ccc(-c3ccccc3C(=O)O)o2)C(=O)N1c1ccc2c(c1)OCO2	10.6	24.6	0.9	44.2	16.1	52.9*
Cc1ccc2nc(N3C(=O)C(O)=C(C(=O)c4cc5ccccc5o4)C3c3cccs3)sc2c1 (stereo not drawn)	35.5	8.0	12.2	77.6*	7.7	-23.5
C=CCn1c(N)cc(=O)nc1SCC(=O)Nc1ccc(C(=O)OCC)cc1	-0.2	1.3	1.6	0.2	1.7	4.0
COc1ccc2cnn(-c3ccc(OC(F)(F)F)cc3)c(=O)c2c1OC	-0.3	-0.8	3.0	1.7	-0.9	-11.4
COc1ccc(Cc2c(N)nc(N)nc2N)cc1	26.6	-2.0	7.6	-0.6	1.3	15.8
Cc1ccc(CCCOC(=O)C[N+]2(C)CCOCC2)cc1	-0.4	2.5	-4.5	2.0	0.3	37.8
CS(=O)(=O)c1ccc(C(=O)OCC(=O)NCc2cccs2)cc1[N+](=O)[O-]	0.2	-13.4	21.6	70.9*	7.2	-2.7
Cc1cc(C)c(S(=O)(=O)Nc2cc(C)on2)c(C)c1	-0.6	3.6	-0.2	0.9	3.8	-2.2
COc1ccc(-c2ccc(-c3noc(-c4ccco4)n3)c(OC)n2)cc1	0.9	2.9	-1.2	0.3	3.5	-4.4
O=C(c1ccc(Br)o1)N1CCC(Cc2ccccc2)CC1	1.6	0.7	-3.6	0.5	93.1*	-7.8
CCOC(=O)N1CCC(NC(=O)c2ccccc2C(=O)O)CC1	-1.8	42.9*	-0.8	1.5	0.2	-0.7
CCOC(=O)c1ccccc1NC(=O)/C=C/c1cc(OC)c(OC)c(OC)c1	-0.5	42.6*	-2.4	-8.3	-1.1	1.1
Cc1nc2ccc3nc(NC(=O)c4ccco4)sc3c2s1	0.3	54.5*	3.6	6.3	12.3	25.1
COc1ccc(Nc2nc(-c3ccc4c(c3)NC(=O)CO4)cs2)cc1	54.0*	-4.3	0.2	-26.3	7.2	0.7
O=C(O)c1ccc(C[n+]2c(-c3ccccc3)csc2Nc2ccccc2)cc1	-0.4	1.1	-6.5	0.0	0.0	24.9
CCOC(=O)c1sc(NC(=O)C2CCC2)cc1C	0.1	-3.4	-0.7	-2.4	2.0	-6.6
CCOC(=O)N1CCC(Nc2c(NCCCN(CC)CC)c(=O)c2=O)CC1	-1.6	-1.2	-0.9	-1.4	1.2	-1.6
